These results are taken from ChEMBL document CHEMBL4152257, “Discovery of novel β-carboline/acylhydrazone hybrids as potent antitumor agents and overcome drug resistance” (Eur J Med Chem, 2018).

Assay [1] deals with MCF7. The experiment in a line: Antiproliferative activity against human MCF7 cells after 48 to 72 hrs by MTT assay. In kind it is functional, cell-based. A digest of the protocol: (§1)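 Cells in log phase seeded and allowed to adhere, then exposed to graded compound concentrations for 48 h or 72 h; MTT added for a further 2-3 h, formazan dissolved in DMSO. IC50 taken from dose-response curves; mean ± SD of at least three independent experiments.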

For assay [2], the system named is Raji. The experiment in a line: Antiproliferative activity against human Raji cells after 48 to 72 hrs by MTT assay. In kind it is functional, cell-based. The procedure, abridged:
as §1
A general note: Tetrazolium dyes change colour on reduction, which living cells bring about.

For assay [3], the system named is NCI-H460. The experiment in a line: Antiproliferative activity against human H460 cells at 1 uM after 48 to 72 hrs by MTT assay relative to control. In kind it is functional. The procedure, abridged: (§2)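 Single-concentration screen in the MTT proliferation assay: log-phase cells seeded and allowed to adhere, exposed to compound at 1 µM for 48 h or 72 h, MTT added for 2-3 h, formazan dissolved in DMSO; percent inhibition versus control.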

The subject of assay [4] is MCF7. The assay is described as follows: Antiproliferative activity against human MCF7 cells at 1 uM after 48 to 72 hrs by MTT assay relative to control. In kind it is functional. A digest of the protocol:
as §2

In assay [5] the test system is NCI-H460. The assay is described as follows: Antiproliferative activity against human H460 cells after 48 to 72 hrs by MTT assay. It counts as functional, cell-based. The procedure, abridged: as §1
Assay [6] has as its system Raji. The assay is described as follows: Antiproliferative activity against human Raji cells at 1 uM after 48 to 72 hrs by MTT assay relative to control. It counts as functional. The procedure, abridged:
as §2

The test system of assay [7] is MDA-MB-231. The assay is described as follows: Antiproliferative activity against human MDA-MB-231 cells at 1 uM after 48 to 72 hrs by MTT assay relative to control. In kind it is functional. The procedure, abridged: as §2
Assay [8] is described as follows: Resistance index, ratio of IC50 for human A549/TR cells to IC50 for human A549 cells. In kind it is functional.
Assay [9] has as its system A2780/Taxol. The assay is described as follows: Antiproliferative activity against human A2780T cells after 48 to 72 hrs by MTT assay. It counts as functional, cell-based. The procedure, abridged: as §1
The nature of assay [10]: Resistance index, ratio of IC50 for human A2780T cells to IC50 for human A2780S cells. In kind it is functional.
Assay [11] deals with A549/TR. The experiment in a line: Antiproliferative activity against human A549/TR cells after 48 to 72 hrs by MTT assay. It counts as functional, cell-based. A digest of the protocol:
as §1

Assay [12] concerns A2780S. The assay is described as follows: Antiproliferative activity against human A2780S cells after 48 to 72 hrs by MTT assay. In kind it is functional, cell-based. The procedure, abridged:
as §1

For the compound `COc1ccc(COc2cccc(/C=N/NC(=O)c3cc4c(cn3)[nH]c3ccccc34)c2)cc1`, the IC50 turned out to be 9.37 µM in assay [1], 2.34 µM in assay [2] and 2.84 µM in assay [5]. The inhibition at 1 µM turned out to be 38.6% in [3], 37% in [4], 52% in assay [6] and 23.6% in assay [7].

As to `O=C(N/N=C/c1cccc(OCc2ccc(C(F)(F)F)cc2)c1)c1cc2c(cn1)[nH]c1ccccc12`, the results for the IC50 in [1], in [2] and in [5] were 6.6 µM, 2.04 µM and 7.49 µM, respectively. The inhibition at 1 µM in assay [3] came to 23.4%; in assay [4], 38.4%; in assay [6], 51.2%; in assay [7], 24.4%.

In the case of `O=C(N/N=C/c1ccc2ccccc2c1)c1cc2c(cn1)[nH]c1ccccc12`, the IC50 in assay [1] came to 14.9 µM; in assay [2] it was 2.04 µM; in assay [5], 5.71 µM. In addition, the inhibition at 1 µM was determined as 40.7% in assay [3], 35.7% in assay [4], 51.8% in assay [6] and 21.8% in [7].

In the case of `Cc1cccc(COc2cccc(/C=N/NC(=O)c3cc4c(cn3)[nH]c3ccccc34)c2)c1`, the inhibition at 1 µM in [3] was found to be 27.4%; in assay [4] it was 26.3%; in [6], 33.2%; in assay [7] it was 22.7%.

For the compound `Cc1ccc(COc2cccc(/C=N/NC(=O)c3cc4c(cn3)[nH]c3ccccc34)c2)cc1`, the IC50 was determined as 5.24 µM in assay [1], 4.06 µM in assay [2] and 2.18 µM in assay [5]. Also, the inhibition at 1 µM in [3] came to 29.2%; in assay [4] it was 53.5%; in assay [6], 45%; in assay [7], 28.7%.

As for `O=C(N/N=C/c1cccc(OCc2ccc(F)cc2)c1)c1cc2c(cn1)[nH]c1ccccc12`, the inhibition at 1 µM in assay [3] was found to be 29.7%; in assay [4], 23.6%; in assay [6] it was 48%; in assay [7] it was 27.2%.

For `O=Cc1cccc(OCc2nnc(-c3cc4c(cn3)[nH]c3ccccc34)o2)c1`, the inhibition at 1 µM worked out at 13.9% in assay [3], 26.8% in [4], 17.7% in assay [6] and 9.83% in assay [7].

As to `Cc1ccccc1COc1cccc(/C=N/NC(=O)c2cc3c(cn2)[nH]c2ccccc23)c1`, the inhibition at 1 µM in assay [3] came to 29.4%; in [4], 18.2%; in [6] it was 36%; in [7], 24.8%.

`COC(=O)c1ccc(COc2cccc(/C=N/NC(=O)c3cc4c(cn3)[nH]c3ccccc34)c2)cc1`: the IC50 is 1.64 µM in assay [1], 3.88 µM in assay [2] and 1.17 µM in assay [5]. Further, the inhibition at 1 µM was determined as 25.9% in assay [3], 56.4% in [4], 63.8% in assay [6] and 31.8% in assay [7].

As to `COc1ccc(/C=N/NC(=O)c2cc3c(cn2)[nH]c2ccccc23)cc1OCc1ccccc1`, the inhibition at 1 µM is 20.7% in [3], -6.31% in assay [4], 25.8% in assay [6] and 22.2% in [7].

With `N#Cc1ccccc1COc1cccc(/C=N/NC(=O)c2cc3c(cn2)[nH]c2ccccc23)c1`, the inhibition at 1 µM in assay [3] was found to be 15.5%; in assay [4], 15.1%; in assay [6], 37.4%; in assay [7], 20.7%.

As for `C/C(=N\NC(=O)c1cccc(S(=O)(=O)N2CCOCC2)c1)c1cc(Cl)ccc1O`, the figures for the IC50 in [1], in assay [2] and in assay [5] were 0.62 µM, 0.98 µM and 0.47 µM, respectively. The inhibition at 1 µM in assay [3] amounted to 43.2%; in [4], 59.3%; in [6] it was 51.7%; in [7], 41.3%.

Take `O=C(N/N=C/c1cccc(Oc2ccccc2)c1)c1cc2c(cn1)[nH]c1ccccc12`: the inhibition at 1 µM was 22.1% in assay [3], -18.6% in assay [4], 2.06% in assay [6] and 6.76% in assay [7].

As to `O=C(N/N=C/c1cccc(OCc2ccccc2)c1)c1cc2c(cn1)[nH]c1ccccc12`, the values for the IC50 in [1], in assay [2] and in assay [5] were 3.56 µM, 2.62 µM and 6.52 µM, respectively. The inhibition at 1 µM in assay [3] turned out to be 29.7%; in [4] it was 23.1%; in assay [6], 50.2%; in [7], 25.6%.

With `O=C(N/N=C/c1cccc(OCc2cccc(Cl)c2)c1)c1cc2c(cn1)[nH]c1ccccc12`, the inhibition at 1 µM in assay [3] came out at 31.9%; in assay [4], 22.4%; in assay [6], 48.2%; in assay [7] it was 15.6%.

In the case of `O=C(N/N=C/c1cccc(OCc2ccc([N+](=O)[O-])cc2)c1)c1cc2c(cn1)[nH]c1ccccc12`, the IC50 was 8.3 µM in assay [1], 3.02 µM in assay [2] and 1.04 µM in [5]. The inhibition at 1 µM in assay [3] was determined as 38.4%; in assay [4], 32.8%; in [6], 56.7%; in assay [7], 20.2%.

Consider `COc1cc2c(c(OC)c1OC)-c1ccc(OC)c(=O)cc1[C@@H](NC(C)=O)CC2` [COLCHICINE], for which the results for the “Ratio IC50” value in [8] and in assay [10] were 60.41 and 1630.02, respectively. The IC50 was 35.6 µM in assay [9], 0.167 µM in assay [11] and 0.0219 µM in assay [12].

Turning to `O=C(N/N=C/c1cccc(OCc2ccc(Cl)cc2)c1)c1cc2c(cn1)[nH]c1ccccc12`, the IC50 came out at 8.62 µM in assay [1], 5.02 µM in [2] and 5.02 µM in [5]. Moreover, the inhibition at 1 µM in assay [3] was 40.4%; in [4], 24.3%; in assay [6], 56.7%; in assay [7], 30.7%.

`O=C(N/N=C/c1cccc(O)c1)c1cc2c(cn1)[nH]c1ccccc12`: the inhibition at 1 µM in assay [3] is 5.08%; in [4], -13.8%; in assay [6], 9.69%; in [7] it was 8.13%.

For the compound `O=C(N/N=C/c1c[nH]c2ccccc12)c1cc2c(cn1)[nH]c1ccccc12`, the inhibition at 1 µM in assay [3] stood at 16.2%; in assay [4], 6.31%; in [6] it was 8.66%; in assay [7], 7.1%.

`CN(Cc1ccccc1)Cc1nnc(-c2cc3c(cn2)[nH]c2ccccc23)o1`: the inhibition at 1 µM in assay [3] was 3.74%; in [4], -1.84%; in assay [6], 16.3%; in assay [7] it was -3.26%.

Turning to `N#Cc1cccc(COc2cccc(/C=N/NC(=O)c3cc4c(cn3)[nH]c3ccccc34)c2)c1`, the inhibition at 1 µM in [3] stood at 12.8%; in assay [4], 17.9%; in assay [6], 24.1%; in [7] it was 21.9%.

For the compound `O=C(N/N=C/c1cccc(OCc2cccc(F)c2)c1)c1cc2c(cn1)[nH]c1ccccc12`, the inhibition at 1 µM worked out at 21.7% in assay [3], 17.1% in assay [4], 40.4% in [6] and 16.5% in assay [7].

As for `c1ccc(OCc2nnc(-c3cc4c(cn3)[nH]c3ccccc34)o2)cc1`, the inhibition at 1 µM in [3] was 4.84%; in assay [4], -5.47%; in [6] it was 1.69%; in assay [7] it was 7.42%.

Regarding `O=C(N/N=C/c1cccc(OCc2ccccc2F)c1)c1cc2c(cn1)[nH]c1ccccc12`, the IC50 in assay [1] was found to be 6.5 µM; in assay [2], 2.94 µM; in assay [5], 1.36 µM. The inhibition at 1 µM worked out at 43.2% in [3], 46.2% in assay [4], 54.3% in [6] and 24.7% in assay [7].

For `O=C(N/N=C/c1cccc(OCc2ccc(Br)cc2)c1)c1cc2c(cn1)[nH]c1ccccc12`, the results for the IC50 in assay [1], in assay [2] and in assay [5] were 7.22 µM, 6.74 µM and 2.42 µM, respectively. Further, the inhibition at 1 µM in assay [3] is 52.8%; in assay [4], 50.4%; in assay [6], 58.7%; in assay [7], 31.8%.

Take `O=C(N/N=C/c1ccc(-c2ccccc2)cc1)c1cc2c(cn1)[nH]c1ccccc12`: the IC50 in [1] was 4.56 µM; in assay [2] it was 1.04 µM; in assay [5], 3.64 µM. In addition, the inhibition at 1 µM in assay [3] worked out at 44.3%; in assay [4], 36.6%; in assay [6] it was 62.5%; in assay [7], 29.3%.

As to `O=C(N/N=C/c1cccc(OCc2ccccc2Cl)c1)c1cc2c(cn1)[nH]c1ccccc12`, the IC50 in assay [1] turned out to be 2.32 µM; in assay [2] it was 3.02 µM; in [5] it was 1.27 µM. Further, the inhibition at 1 µM worked out at 45.4% in [3], 36.2% in [4], 56.3% in [6] and 28.6% in assay [7].

As to `O=Cc1ccc(OCc2nnc(-c3cc4c(cn3)[nH]c3ccccc34)o2)cc1`, the inhibition at 1 µM in assay [3] is 6.63%; in [4], -2.52%; in assay [6], 9.17%; in assay [7], 2.98%.

The term IC50 denotes the point on the concentration scale where inhibition reaches its midpoint. A low value points to greater potency in that assay. What is called inhibition is the drop in the measured response relative to a control, in per cent.
